Test results: ChEMBL document CHEMBL5325438 (Eur J Med Chem, 2023)
Activity calls are given as the source filed them. Square brackets hold non-standard residues; d marks the D form. Peptide text beside a SMILES is read from it. * marks the point of attachment. Cav = NC(N)=NOCC[C@H](N)C(=O)O; Tle = CC(C)(C)[C@H](N)C(=O)O; X1 = C[C@@H](CCCCN)C(=O)*

Experiments:
HepG2 [1] = assay: Cytotoxicity against human HepG2 cells assessed as reduction in cell viability at 100 uM incubated for 24 hrs by MTT assay relative to control; format: toxicity, cell-based; details: hepg2, 24 h
In short: (§1)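 HepG2, MDA-MB-231 and HT-29 cells grown in DMEM/10% FBS with penicillin/streptomycin at 37 °C, 5% CO2. Exponential-phase cells seeded at 5000/well, left overnight, then exposed 24 h to peptide at 0.1–100 μM (from 1.0 mM PBS pH 7.4 stocks). Viability by MTT, as % of untreated control ± SD.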

MDA-MB-231 [2] = assay: Cytotoxicity against human MDA-MB-231 cells assessed as reduction in cell viability at 100 uM incubated for 24 hrs by MTT assay relative to control; format: toxicity, cell-based; details: mda-mb-231, 24 h; in short: as §1
HT-29 [3] = assay: Cytotoxicity against human HT-29 cells assessed as reduction in cell viability at 100 uM incubated for 24 hrs by MTT assay relative to control; format: toxicity, cell-based; details: ht-29, 24 h; in short: as §1
HepG2 [4] = assay: Cytotoxicity against human HepG2 cells assessed as reduction in cell viability at 0.1 to 100 uM incubated for 24 hrs by MTT assay; format: toxicity, cell-based; details: hepg2, 24 h, dose 0.1-100 µM; in short: as §1
MDA-MB-231 [5] = assay: Cytotoxicity against human MDA-MB-231 cells assessed as reduction in cell viability at 0.1 to 100 uM incubated for 24 hrs by MTT assay; format: toxicity, cell-based; details: mda-mb-231, 24 h, dose 0.1-100 µM; in short: as §1
HT-29 [6] = assay: Cytotoxicity against human HT-29 cells assessed as reduction in cell viability at 0.1 to 100 uM incubated for 24 hrs by MTT assay; format: toxicity, cell-based; details: ht-29, 24 h, dose 0.1-100 µM; in short: as §1
[7] = Stability of compound in PBS buffer assessed as parent compound remaining at pH 2.0 incubated for 24 hrs by UV/Vis spectroscopic analysis; format: physicochemical; details: read-out: Stability
In short: (§2)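 Peptide at 50 μM in PBS at pH 2.0 or 7.4, kept at 37 °C; short-term stability over 0–24 h followed by UV/Vis spectroscopy; % remaining reported.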

[8] = Stability of compound in PBS buffer assessed as parent compound remaining at pH 7.4 incubated for 24 hrs by UV/Vis spectroscopic analysis; format: physicochemical; details: read-out: Stability; in short: as §2
[9] = Stability of compound in PBS buffer assessed as parent compound remaining at pH 2.0 measured after 30 days by RP-HPLC/UV/Vis spectroscopic analysis; format: physicochemical; details: time 30 day, read-out: Stability
In short: (§3)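 Peptide at 50 μM in PBS at pH 2.0 or 7.4, stored at room temperature and 37 °C for 30 days; % peptide remaining reported.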

[10] = Stability of compound in PBS buffer assessed as parent compound remaining at pH 7.4 measured after 30 days by RP-HPLC/UV/Vis spectroscopic analysis; format: physicochemical; details: time 30 day, read-out: Stability; in short: as §3
[11] = Permeability of compound in PBS buffer at pH 7.4 at 100 uM incubated for 4 hrs by PAMPA-BBB assay; format: ADME; details: read-out: permeability
In short: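 PAMPA-BBB with peptide at 100 μM in PBS, donor and acceptor both pH 7.4, 4 h at room temperature. Effective permeability Pe (×10⁻⁶ cm/s) and −log Pe reported as mean ± SEM of three independent experiments.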

Mus musculus [12] = assay: (§4) Neuroprotective activity against MPTP-induced Parkinson's disease BALB/c albino mouse model assessed as restoration of step-through latency values at 10 mg/kg, ip preadministered with compound for 1 hrs followed by MPTP addition and measured 10 days after first MPTP addition by step-through passive avoidance test; format: functional, organism-based; details: time 241.0 hrs
In short: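 Male BALB/c mice (8–10 weeks, 30–35 g), n = 5/group, were dosed i.p. once daily for 5 days with peptide (10 mg/kg), then MPTP (30 mg/kg) 60 min later; controls received saline or MPTP alone. On day 10, the latency to enter the dark compartment was recorded (cut-off 180 s). Data are mean ± SEM, analysed by one-way ANOVA/Dunnett versus saline and MPTP groups.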

[13] = Toxicity in MPTP-induced parkinsons's disease BALB/c albino mouse model assessed as body weight loss at 10 mg/kg, ip preadministered with compound for 1 hrs followed by MPTP-addition and measured 5 days after first MPTP addition; format: organism-based; details: in vivo, 121 h
In short: (§5)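 Male BALB/c mice (n = 5/group) given peptide 10 mg/kg i.p. daily for 5 days, each dose followed 60 min later by MPTP 30 mg/kg i.p.; saline controls. Body weight recorded on days 1, 5 and 10.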

[14] = Toxicity in MPTP-induced parkinsons's disease BALB/c albino mouse model assessed as body weight loss at 10 mg/kg, ip preadministered with compound for 1 hrs followed by MPTP-addition and measured 10 days after first MPTP addition; format: organism-based; details: in vivo, 241 h; in short: as §5
Mus musculus [15] = assay: as §4, with “motor function by measuring increase in hanging time value” for “step-through latency values”, “hanging” for “step-through passive avoidance”, “test relative to control” for “test”; format: functional; details: time 241 hrs
In short: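 Male BALB/c mice, 8–10 weeks old, 30–35 g, n = 5/group, trained 3 days on a horizontal wire (55 cm, 2.0 mm diameter, 37 cm high). Peptide 10 mg/kg i.p. daily for 5 days, with MPTP 30 mg/kg i.p. given 60 min later; saline controls. Hanging time tested on day 10; one-way ANOVA with Dunnett's test; mean ± SEM.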

Mus musculus [16] = assay: Neuroprotective activity against MPTP-induced neurotoxicity in BALB/c albino mouse model assessed as alleviation of MPTP-induced nigrostriatal dopaminergic neuronal damage by measuring increase in number of TH-postivie neurons in substantia nigra at 10 mg/kg, ip preadministered with compound for 1 hrs followed by MPTP addition and measured 11 days after first MPTP addition by immunohistological staining analysis (reference value: 66 +/- 1.41%); format: functional; details: time 265 hrs
In short: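 Same dosing as the behavioural study (peptide 10 mg/kg i.p., then MPTP 30 mg/kg i.p. 60 min later, 5 days; n = 5). Brains taken on day 11, fixed in 10% paraformaldehyde (pH 7.4, 0.1 M phosphate) overnight at 4 °C and paraffin-embedded. Substantia nigra sections stained with rabbit anti-TH (1:500). TH-positive cells counted, as % of saline control; ANOVA/Dunnett.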

[17] = molecular target: T1, Neurotensin receptor type 1 (Homo sapiens, UniProt P30989); assay: Binding affinity to human NTS1R assessed as dissociation constant
[18] = molecular target: T1, Neurotensin receptor type 1; assay: Binding affinity to human NTSR1 transfected in HEK293 cells assessed as inhibition constant incubated for 60 mins in the presence of [Leu3H]NT(8-13) by radioligand competition binding assay; format: cell-based
[19] = molecular target: Neurotensin receptor type 2 (Homo sapiens, UniProt O95665); assay: Binding affinity to human NTSR2 transfected in HEK293 cells assessed as inhibition constant incubated for 60 mins in the presence of [Leu3H]NT(8-13) by radioligand competition binding assay; format: cell-based
In short: (§6)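 IC50 from nonlinear regression, converted to Ki by Cheng–Prusoff; protein by Lowry. Means ± SEM of three (NTS1R) or four to five (NTS2R) experiments, each in triplicate. SI = Ki(NTS1R)/Ki(NTS2R).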

Homo sapiens = species: Homo sapiens; assay: Selectivity index, ratio of Ki for human NTSR1 transfected in HEK293 cells in the presence of [Leu3H]NT(8-13) to Ki for human NTSR2 transfected in HEK293 cells in the presence of [Leu3H]NT(8-13); format: cell-based
In short: as §6, with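 “Membranes from HEK293(T) cells transiently transfected with hNTS1R or hNTS2R; competition binding against [³H]NT(8–13). IC50” for “IC50”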

[20] = molecular target: T1, Neurotensin receptor type 1; assay: Agonist activity at human NTSR1 expressed in HEK293 cells assessed as Galphaq-mediated modulation of IP production incubated for 90 mins by IP-one HTRF assay; format: functional, cell-based
[21] = molecular target: T1, Neurotensin receptor type 1; assay: Agonist activity at human NTSR1 expressed in HEK293 cells assessed as Galphaq-mediated modulation of IP production by measuring maximal efficacy incubated for 90 mins by IP-one HTRF assay relative to full effect of (2S)-2-[[(2S,3S)-2-[[(2S)-2-[[(2S)-1-[(2S)-2-[[(2S)-2-amino-5-guanidino-pentanoyl]amino]-5-guanidino-pentanoyl]pyrrolidine-2-carbonyl]amino]-3-(4-hydroxyphenyl)propanoyl]amino]-3-methyl-pentanoyl]amino]-4-methyl-pentanoic acid; format: functional, cell-based; details: filed as agonist

T1 sequence (P30989 whole entry): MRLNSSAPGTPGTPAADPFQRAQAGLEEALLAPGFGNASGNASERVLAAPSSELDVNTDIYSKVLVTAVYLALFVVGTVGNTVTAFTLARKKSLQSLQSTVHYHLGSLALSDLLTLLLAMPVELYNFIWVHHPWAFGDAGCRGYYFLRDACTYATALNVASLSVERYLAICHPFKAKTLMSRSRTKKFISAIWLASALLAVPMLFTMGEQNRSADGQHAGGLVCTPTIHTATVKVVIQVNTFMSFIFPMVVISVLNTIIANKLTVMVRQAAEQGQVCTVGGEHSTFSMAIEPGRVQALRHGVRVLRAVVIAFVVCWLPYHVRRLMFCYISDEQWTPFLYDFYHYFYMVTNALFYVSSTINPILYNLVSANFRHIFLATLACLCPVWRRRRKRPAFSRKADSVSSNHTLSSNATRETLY
Neurotensin receptor type 2, sequence (O95665 whole entry): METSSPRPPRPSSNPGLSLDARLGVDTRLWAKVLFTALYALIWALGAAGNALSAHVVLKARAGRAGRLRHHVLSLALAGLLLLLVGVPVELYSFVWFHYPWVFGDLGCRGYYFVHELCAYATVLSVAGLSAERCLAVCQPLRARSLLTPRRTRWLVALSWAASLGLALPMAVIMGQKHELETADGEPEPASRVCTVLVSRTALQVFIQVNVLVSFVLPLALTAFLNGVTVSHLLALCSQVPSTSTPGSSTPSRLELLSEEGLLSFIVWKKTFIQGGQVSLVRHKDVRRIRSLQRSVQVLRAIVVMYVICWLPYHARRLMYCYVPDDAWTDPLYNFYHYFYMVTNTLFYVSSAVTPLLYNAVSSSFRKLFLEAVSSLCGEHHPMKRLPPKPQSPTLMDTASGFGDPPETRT

Row | Compound | viability (HepG2 [1]) | viability (MDA-MB-231 [2]) | viability (HT-29 [3]) | Activity (HepG2 [4]) | Activity (MDA-MB-231 [5]) | Activity (HT-29 [6]) | remaining at 24 h [7] | remaining at 24 h [8] | remaining at 720 h [9] | remaining at 720 h [10] | Papp at 4 h, 100 µM [11] | Ki [18] | Ki [19] | EC50 [20] | Emax [21] | further results
1 | CC[C@H](C)[C@H](NC(=O)[C@H](Cc1ccc(O)cc1)NC(=O)[C@@H]1CCCN1C(=O)[C@H](CCCNC(=N)N)NC(=O)[C@@H](N)CCCNC(=N)N)C(=O)N[C@@H](CC(C)C)C(=O)O | 96% | 93.3% | 90.7% | Non-Toxic | Non-Toxic | Non-Toxic | 100% | 100% | > 97% | 100% | 0.64 ×10⁻⁶ cm/s | – | – | – | – | Activity (Mus musculus [12]): Active; Activity [13]: Toxic; Activity [14]: Non-Toxic; Activity (Mus musculus [15]): 31%; Activity (Mus musculus [16]): 77.5%
2 | CC(C)C[C@H](NC(=O)[C@@H](NC(=O)[C@H](Cc1ccc(O)cc1)NC(=O)[C@@H]1CCCN1C(=O)[C@H](CCCNC(=N)N)NC(=O)[C@@H](C)CCCCN)C(C)(C)C)C(=O)O (X1-RPY[Tle]L-OH) | – | – | – | – | – | – | – | – | – | – | – | – | – | – | – | Kd [17]: 5.71 nM
3 | CC[C@H](C)[C@H](NC(=O)[C@H](Cc1ccc(O)cc1)NC(=O)[C@@H]1CCCN1C(=O)[C@H](CCON=C(N)N)NC(=O)[C@@H](N)CCCN=C(N)N)C(=O)N[C@@H](CC(C)C)C(=O)O | 99.8% | 97.7% | 88.9% | – | – | – | 100% | 100% | > 94% | > 95% | 0.89 ×10⁻⁶ cm/s | – | – | – | – | –
4 | CC[C@H](C)[C@H](NC(=O)[C@H](Cc1ccc(O)cc1)NC(=O)[C@@H]1CCCN1C(=O)[C@H](CCCCN)NC(=O)[C@@H](N)CCON=C(N)N)C(=O)N[C@@H](CC(C)C)C(=O)O (H-[Cav]KPYIL-OH) | – | – | – | Non-Toxic | Non-Toxic | Non-Toxic | – | – | – | – | – | 15 nM | 14 nM | 0.85 nM | 99% | Ratio Ki (Homo sapiens): 1.07
5 | CC[C@H](C)[C@H](NC(=O)[C@H](Cc1ccc(O)cc1)NC(=O)[C@@H]1CCCN1C(=O)[C@H](CCON=C(N)N)NC(=O)[C@@H](N)CCON=C(N)N)C(=O)N[C@@H](CC(C)C)C(=O)O | – | – | – | Non-Toxic | Non-Toxic | Non-Toxic | – | – | – | – | – | – | – | – | – | –
6 | CC[C@H](C)[C@H](NC(=O)[C@H](Cc1ccc(O)cc1)NC(=O)[C@@H]1CCCN1)C(=O)N[C@@H](CC(C)C)C(=O)O (H-PYIL-OH) | – | – | – | Non-Toxic | Non-Toxic | Non-Toxic | – | – | – | – | – | > 50000 nM | > 50000 nM | 3200 nM | 100% | –
7 | CC[C@H](C)[C@H](NC(=O)[C@H](Cc1ccc(O)cc1)NC(=O)[C@@H]1CCCN1C(=O)[C@H](CCON=C(N)N)NC(=O)[C@@H](N)CCCCN)C(=O)N[C@@H](CC(C)C)C(=O)O (H-K[Cav]PYIL-OH) | 95.1% | 97.3% | 94.6% | – | – | – | 100% | 100% | > 97% | > 100% | 2.81 ×10⁻⁶ cm/s | 6.9 nM | 6.5 nM | 0.82 nM | 97% | Ratio Ki (Homo sapiens): 1.06; Activity (Mus musculus [12]): Active; Activity [13]: Toxic; Activity [14]: Non-Toxic; Activity (Mus musculus [15]): 87%; Activity (Mus musculus [16]): 90%
8 | CC[C@H](C)[C@H](NC(=O)[C@H](Cc1ccc(O)cc1)NC(=O)[C@@H]1CCCN1C(=O)[C@H](CCCN=C(N)N)NC(=O)[C@@H](N)CCON=C(N)N)C(=O)N[C@@H](CC(C)C)C(=O)O | – | – | – | Non-Toxic | Non-Toxic | Non-Toxic | – | – | – | – | – | – | – | – | – | –
